Measurements published in ChEMBL document CHEMBL3804796, “Discovery of Novel 3,3-Disubstituted Piperidines as Orally Bioavailable, Potent, and Efficacious HDM2-p53 Inhibitors” (ACS Med Chem Lett, 2016).

Key:
Mus musculus = test: Toxicity in nude mouse xenografted with human SJSA1 cells assessed as body weight loss at 100 to 200 mg/kg, po qd continuously for 30 days; format: organism-based, SJSA-1; settings: in vivo, 720 h
Summary of the method: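 Nude mice bearing SJSA-1 osteosarcoma xenografts, n = 5 per group. Dosing was oral in 20% HPBCD, either continuous daily at 100 and 200 mpk or intermittent (daily for 3 days on, 4 days off). Body weight was compared against a vehicle-control group.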

Rhesus monkey = test: Dose normalized AUC (0 to 24 hrs) in monkey at 1 mg/kg, po administered as single dose; format: ADME, organism-based, Macaca mulatta; settings: in vivo
Summary of the method: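 Single oral dose of 1 mg/kg. Vehicle was 20% HPBCD for mouse and 0.4% HPMC for dog and monkey. Plasma AUC over 0–24 h, dose-normalized, reported in μM·h.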

Structure (SMILES): CCC[C@H]1N(C(=O)c2cnccc2C(F)(F)F)CCC[C@@]1(Oc1csc(C(F)(F)F)c1)C(=O)N1CCN(c2ccccc2OCCCC(=O)O)CC1
- Activity (Mus musculus): Non-toxic
- AUC/dose (Rhesus monkey): 0.2 µM·h
